# Experimental data from different studies.
# Protocols differ between the studies behind these lines.
Structure (SMILES),target or system,test,test system,conditions,quantity,value
CCC(=CCc1c(O)cc2c(c1O)C(=O)C[C@@H](c1ccccc1O)O2)CC,HeLa,"cell growth or viability, MTT",,"3.75 µM, 48 h",inhibition,-0.655%
CNC(=S)NN=Cc1ccc(F)cc1,Leishmania major,"parasite growth, MTT",,"72 h, promastigote",IC50,346 µM
CN[C@H](CC(C)C)C(=O)N[C@H]1C(=O)N[C@@H](CC(N)=O)C(=O)N[C@H]2C(=O)N[C@H]3C(=O)N[C@H](C(=O)N[C@H](C(=O)O)c4cc(O)cc(O)c4-c4cc3ccc4O)[C@H](O)c3ccc(c(Cl)c3)Oc3cc2cc(c3O[C@@H]2O[C@H](CO)[C@@H](O)[C@H](O)[C@H]2O[C@H]2C[C@](C)(N)[C@H](O)[C@H](C)O2)Oc2ccc(cc2Cl)[C@H]1O,Enterococcus faecalis,"microbial growth, agar dilution",ATCC29212,,MIC,2 µg/mL
COc1ccc(Nc2cnnc3cc(-c4ccc(N5CCN(C)CC5)cc4)ccc23)nc1,Leishmania major,parasite growth,,"intracellular, amastigote",EC50,6 µM
C=C[C@]1(C)C[C@@H](OC(=O)CS[C@@H]2C[C@H]3CC[C@@H](C2)N3C)[C@]2(C)[C@H](C)CC[C@]3(CCC(=O)[C@H]32)[C@@H](C)[C@@H]1O,Enterococcus faecalis,microbial growth,,clinical isolate,MIC50,> 128 µg/mL
CN1CCN(c2ncc(-c3ccc4nncc(Nc5ncccn5)c4c3)cn2)CC1,Leishmania major,parasite growth,,"intracellular, amastigote",EC50,> 25 µM
CNC(=S)NN=Cc1ccc(O)c(OC)c1,Leishmania major,"parasite growth, MTT",,"72 h, promastigote",IC50,38.3 µM
CCC(=CCc1c(O)cc2c(c1O)C(=O)CC(c1ccc(O)cc1)O2)CC (stereo in doubt),HeLa,"cell growth or viability, MTT",,"1.563 µM, 48 h",inhibition,2.57%
